One assay deals with TAK1/TAB1 (Homo sapiens) (UniProt Q15750+O43318). Description: Inhibition of Tak1-TAB1 (unknown origin) assessed as enzyme activity by Kinase-Glo Plus luminescence kinase assay. The format is protein-complex assay.
Assay [1] deals with HT-29. As to the kind of experiment: Cytotoxicity against human HT-29 cells assessed as cell viability after 72 hrs. The format is functional, cell-based. Conditions: HT-29, 72 h. In short, it runs like this: (§1)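 ATCC lines grown in RPMI 1640 with 10% FBS, penicillin and streptomycin at 37 °C, 5% CO2. Log-phase cells were trypsinized, washed twice, seeded at 5000/well and incubated overnight. Compound was added from DMSO at 20, 4, 0.8, 0.16 and 0.032 μM (0.5% DMSO final) for 72 h at 37 °C. Viable cells were read by commercial absorbance assay. IC50 is growth inhibition to 50% of DMSO control.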

Assay [2] has as its system MDA-MB-435. As to the kind of experiment: Cytotoxicity against human MDA-MB-435 cells assessed as cell viability after 72 hrs. The format is functional, cell-based. The note with it: MDA-MB-435, 72 h. In short, it runs like this: as §1
Assay [3] has as its system MDA-MB-435. As to the kind of experiment: Cytotoxicity against human MDA-MB-435 cells assessed as cell viability at 1 nM after 72 hrs. The format is functional. The note with it: MDA-MB-435, 72 h, read-out: Activity. In short, it runs like this:
(§2)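 Vinblastine was the positive control, at 10 nM in HT-29 and 1 nM in MDA-MB-435 cells. Cells were seeded at 5000/well, incubated overnight, then exposed for 72 h at 37 °C in 5% CO2. Viability was read by absorbance assay of viable cells and expressed as % viable cells.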

Assay [4] concerns HT-29. Description: Cytotoxicity against human HT-29 cells assessed as cell viability at 10 nM after 72 hrs. Conditions: HT-29, 72 h, read-out: Activity. The format is functional. In short, it runs like this: as §2

Calls of active or inactive are those of the source. The calls are words filed in the database; no cut-off is given here. A value given as a limit tells only on which side of the number the result lay.

Regarding `COc1cc(O)c(Cl)c2c1C(=O)O[C@@H](C)CCC(=O)CCCCC(=O)C2`, on TAK1/TAB1 (Homo sapiens), the inhibition entry was “inactive”.

Consider `COc1cc(O)c(Cl)c2c1C(=O)O[C@@H](C)CC[C@@H](O)CCCCC(=O)C2`, for which, on TAK1/TAB1 (Homo sapiens), the inhibition result is “inactive”. As for `COc1cc(O)cc2c1C(=O)O[C@@H](C)CC[C@@H](O)CC/C=C/C(=O)C2`, the results for the IC50 in the assay on HT-29 [1] and in the assay with MDA-MB-435 [2] were 25.4 µM and 11.2 µM, respectively. Further, on TAK1/TAB1 (Homo sapiens), the inhibition result was “inactive”. In the case of `COc1cc(O)cc2c1C(=O)O[C@@H](C)CCCCCCCC(=O)C2`, the inhibition entry at TAK1/TAB1 (Homo sapiens) was “inactive”. In the case of `COc1cc(O)cc2c1C(=O)O[C@@H](C)CC[C@H]1CC[C@H](CC(=O)C2)O1`, the inhibition result at TAK1/TAB1 (Homo sapiens) is “inactive”. For the molecule `COc1cc(O)cc2c1C(=O)O[C@@H](C)CC[C@H]1CC[C@@H](CC(=O)C2)O1`, the inhibition result on TAK1/TAB1 (Homo sapiens) is “inactive”. For `COc1cc(O)c(Cl)c2c1C(=O)O[C@@H](C)CCC(=O)CC/C=C/C(=O)C2`, the values for the IC50 with HT-29 [1] and in the assay on MDA-MB-435 [2] were greater than 20 µM and 14.1 µM, respectively. Moreover, the inhibition entry on TAK1/TAB1 (Homo sapiens) is “inactive”. As to `C[C@H]1CCCCC/C=C/C(=O)Cc2cc(O)cc(O)c2C(=O)O1`, the values for the IC50 with HT-29 [1] and in the assay with MDA-MB-435 [2] were 13.8 µM and 14.5 µM, respectively. In addition, on TAK1/TAB1 (Homo sapiens), the inhibition entry is “inactive”. For the molecule `COc1cc(O)c(Cl)c2c1C(=O)O[C@@H](C)CCC(=O)CC/C=C\C(=O)C2`, at TAK1/TAB1 (Homo sapiens), the inhibition entry was “inactive”. As for `COc1cc(O)c(Cl)c2c1C(=O)O[C@@H](C)CC[C@@H](O)CC/C=C\C(=O)C2`, the inhibition entry at TAK1/TAB1 (Homo sapiens) is “inactive”. In the case of `COc1cc(O)cc2c1C(=O)O[C@@H](C)CCCCC/C=C/C(=O)C2`, the IC50 is 7.5 µM in the assay on HT-29 [1] and 2.9 µM in the assay with MDA-MB-435 [2]. The inhibition entry at TAK1/TAB1 (Homo sapiens) is “inactive”. As for `CC[C@]1(O)C[C@@H]2CN(CCc3c([nH]c4ccccc34)[C@@](C(=O)OC)(c3cc4c(cc3OC)N(C)[C@H]3[C@@](O)(C(=O)OC)[C@H](OC(C)=O)[C@]5(CC)C=CCN6CC[C@]43[C@@H]65)C2)C1` [VINBLASTINE], in the assay with MDA-MB-435 [3], the viability at 0.001 µM worked out at 21%. Moreover, the viability at 0.01 µM in the assay with HT-29 [4] is 44%.

As to `COc1cc(O)cc2c1C(=O)O[C@@H](C)CCC(=O)CC/C=C/C(=O)C2`, the IC50 in the assay with HT-29 [1] is greater than 20 µM; in the assay on MDA-MB-435 [2], 14.1 µM. In addition, the inhibition entry at TAK1/TAB1 (Homo sapiens) is “inactive”.

(Values after ChEMBL document CHEMBL3352065, “Greensporones: resorcylic acid lactones from an aquatic Halenospora sp” (J Nat Prod, 2014).)
